Reference: ChEMBL document CHEMBL4699638, “A Multipronged Approach Establishes Covalent Modification of β-Tubulin as the Mode of Action of Benzamide Anti-cancer Toxins” (J Med Chem, 2020)
Activity calls are given as the source filed them. The calls are words filed in the database; no cut-off is given here.

Tests used:
[1] = Anticancer activity against mouse 319N1 cells assessed as reduction in cell viability measured after 72 hrs by celltiter-glo assay; assay type: functional, cell-based; conditions: 319N1, 72 h
In short: (§1)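 Cells seeded in duplicate at 10,000 per well in DMEM with 5% FBS and incubated overnight. Compounds were then added as a 10-point dose response. After 72 h, viability was read by CellTiter-Glo luminescence, with the reagent diluted 1:1 in PBS/1% Triton-X. Values were normalized to DMSO-treated cells and IC50 was derived from curve fitting.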

[2] = Anticancer activity against mouse 984NA cells assessed as reduction in cell viability measured after 72 hrs by celltiter-glo assay; assay type: functional, cell-based; in short: as §1
[3] = Anticancer activity against mouse 518T2 cells assessed as reduction in cell viability measured after 72 hrs by celltiter-glo assay; assay type: functional, cell-based; conditions: 518T2, 72 h; in short: as §1
NCI-H889 = assay: Anticancer activity against human NCI-H889 cells assessed as reduction in cell viability measured after 72 hrs by celltiter-glo assay; assay type: functional, cell-based
NCI-H2107 = assay: Anticancer activity against human NCI-H2107 cells assessed as reduction in cell viability measured after 72 hrs by celltiter-glo assay; assay type: functional, cell-based
NCI-H128 = assay: Anticancer activity against human NCI-H128 cells assessed as reduction in cell viability measured after 72 hrs by celltiter-glo assay; assay type: functional, cell-based
518T2 [4] = assay: Binding affinity to beta-tubulin in mouse 518T2 cells at 0.1 to 50 uM measured after 1.5 hrs using Alexa Fluor 532 dye by copper-mediated click reaction based SDS PAGE analysis; assay type: cell-based; conditions: dose microM 0.1-50, time 1.5 hrs
In short: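 Competition assay in 518T2 cells (1 million per well, DMEM with 5% FBS). Test analogs in DMSO were dispensed first at 100 nM to 50 μM and the cells plated onto them. The next day, alkyne probe (5 μM) was added for 1.5 h at 37 °C. Lysis was in 1% SDS HEPES buffer, followed by a click reaction with fluorescent azide, SDS-PAGE, and EC50 from displacement of the p50 band.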

518T2 [5] = assay: Cell cycle arrest in mouse 518T2 cells assessed as increase in accumulation at G2/M-phase at 300 nM measured after 24 hrs by propidium iodide staining based flow cytometry; assay type: functional
In short: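 518T2 murine SCLC cells were exposed for 24 h to compound (300 nM) or DMSO vehicle. Cell cycle distribution was then read by flow cytometry.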

Bos taurus = species on record: Bos taurus; assay: Binding affinity to bovine brain beta-tubulin assessed as reduction in microtubule growth at 1 uM measured up to 30 mins by microscopic analysis relative to control; design: scale not given: the % may be the effect or the level left; conditions: time min <=30
In short: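 Microtubule growth from brain tubulin was imaged by time-lapse DIC microscopy at 30 °C on biotinylated GMPCPP seeds bound to neutravidin coverslips. Frames were taken every 50 ms and averaged in batches of 30; recordings ran about 30 min. Growth rates were quantified per microtubule.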

[6] = biological target: Tubulin beta-3 chain (Homo sapiens) (UniProt Q13509); assay: Binding affinity to recombinant human C-terminal His-tagged beta3-tubulin expressed in insect cells assessed as reduction in microtubule growth up to 10 uM measured up to 30 mins by microscopic analysis; conditions: dose microM <=10, time min <=30
Chain of Tubulin beta-3 chain (Homo sapiens) (Q13509 whole entry): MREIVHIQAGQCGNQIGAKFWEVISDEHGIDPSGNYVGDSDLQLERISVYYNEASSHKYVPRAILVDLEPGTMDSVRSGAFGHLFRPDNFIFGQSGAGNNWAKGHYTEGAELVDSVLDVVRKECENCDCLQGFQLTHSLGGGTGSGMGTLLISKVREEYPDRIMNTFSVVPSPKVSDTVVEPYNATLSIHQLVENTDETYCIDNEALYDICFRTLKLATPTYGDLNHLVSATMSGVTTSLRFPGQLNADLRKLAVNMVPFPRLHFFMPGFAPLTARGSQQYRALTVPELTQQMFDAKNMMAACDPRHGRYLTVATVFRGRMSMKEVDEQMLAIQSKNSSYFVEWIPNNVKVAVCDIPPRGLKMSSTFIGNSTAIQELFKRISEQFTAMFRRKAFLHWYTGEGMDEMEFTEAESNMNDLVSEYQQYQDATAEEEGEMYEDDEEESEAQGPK
In short: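 Human αβ-tubulin (TUBA1B plus TUBB3 with cleavable C-terminal His-tag) was expressed in Tni insect cells. It was purified by Ni-affinity, TEV cleavage and anion exchange, then kept in BRB80 with 50 μM GTP. Growth was measured by DIC time-lapse at 30 °C on GMPCPP seeds in 144 mM PIPES pH 6.9 buffer with 1 mM GTP and 4% DMSO, over about 30 min. Compound was tested at 1, 5 and 10 μM; growth rates were measured per microtubule over two trials.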

518T2 [7] = assay: Inhibition of colony formation in mouse 518T2 cells harboring Tubb5 T238A mutant at 400 nM measured after 2 weeks by crystal violet staining based assay; assay type: functional, cell-based
In short: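 518T2 cells were transfected with Cas9-sgRNA complexes targeting Tubb5 plus an oligonucleotide repair template encoding T238A, or a sham control. They were selected with compound at 400 nM for 2 weeks, and the plates were then stained with crystal violet to visualize resistant colonies.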

319N1 [8] = assay: Anticancer activity against Msh2-deficient mouse 319N1 cells assessed as reduction in cell viability measured after 72 hrs by celltiter-glo assay; assay type: functional, cell-based; in short: as §1
319N1 [9] = assay: Anticancer activity against mouse 319N1 clone A cells assessed as reduction in cell viability measured after 72 hrs by celltiter-glo assay; assay type: functional, cell-based; in short: as §1
319N1 [10] = assay: Anticancer activity against mouse 319N1 clone B cells assessed as reduction in cell viability measured after 72 hrs by celltiter-glo assay; assay type: functional, cell-based; in short: as §1
319N1 [11] = assay: Anticancer activity against mouse 319N1 clone C cells assessed as reduction in cell viability measured after 72 hrs by celltiter-glo assay; assay type: functional, cell-based; in short: as §1
319N1 [12] = assay: Anticancer activity against mouse 319N1 clone D cells assessed as reduction in cell viability measured after 72 hrs by celltiter-glo assay; assay type: functional, cell-based; in short: as §1
319N1 [13] = assay: Anticancer activity against mouse 319N1 clone E cells assessed as reduction in cell viability measured after 72 hrs by celltiter-glo assay; assay type: functional, cell-based; in short: as §1
518T2 [14] = assay: Binding affinity to beta-tubulin in mouse 518T2 cells measured after 1.5 hrs using Alexa Fluor 532 dye by copper-mediated click reaction based SDS PAGE analysis; assay type: cell-based
In short: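 Competition format in 518T2 murine SCLC cells, 1 million per well in DMEM with 5% FBS. Analogs in DMSO (100 nM to 50 μM) were dispensed first and cells plated onto them. Next day alkyne probe 24 (5 μM) was added for 1.5 h at 37 °C, 5% CO2. EC50 was taken from displacement of the 50 kDa band.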

518T2 [15] = assay: Binding affinity to beta-tubulin in mouse 518T2 cells at 0.05 to 50 uM measured after 1.5 hrs using Alexa Fluor 532 dye by copper-mediated click reaction based SDS PAGE analysis; assay type: cell-based; conditions: dose microM 0.05-50, time 1.5 hrs
In short: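 518T2 cells were plated at 1 million per well in DMEM with 5% FBS. The next day, alkyne probe in DMSO was added at 50 nM to 50 μM for 1.5 h at 37 °C in 5% CO2. Cells were washed, lysed in 1% SDS buffer (50 mM HEPES pH 7.4, 10 mM KCl, 2 mM MgCl2, benzonase), click-reacted with Alexa Fluor 532 azide and resolved by SDS-PAGE fluorescence.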

518T2 [16] = assay: Binding affinity to beta-tubulin in mouse 518T2 cells measured after 1.5 hrs using diazo biotin azide dye by silver staining based based SDS PAGE analysis; assay type: cell-based
In short: (§2)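 518T2 cells were grown at large scale (100 mg protein per condition) and treated with covalent or non-covalent alkyne probe. Lysates were clicked to 100 μM diazo biotin azide, acetone-precipitated, resolubilized in 4% SDS/PBS, and captured on streptavidin beads for 1 h at 25 °C. Eluates were run on silver-stained SDS-PAGE or analyzed by nano-LC-MS/MS (Orbitrap, HCD). Peptide abundance was normalized to the non-covalent probe sample.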

[17] = biological target: Tubulin beta-5 chain (Mus musculus) (UniProt P99024); assay: Binding affinity to beta5-tubulin in mouse 518T2 cells measured after 1.5 hrs by LC-MS/MS analysis; assay type: cell-based; in short: as §2
Chain of Tubulin beta-5 chain (Mus musculus) (P99024 whole entry, the tested form may be a part): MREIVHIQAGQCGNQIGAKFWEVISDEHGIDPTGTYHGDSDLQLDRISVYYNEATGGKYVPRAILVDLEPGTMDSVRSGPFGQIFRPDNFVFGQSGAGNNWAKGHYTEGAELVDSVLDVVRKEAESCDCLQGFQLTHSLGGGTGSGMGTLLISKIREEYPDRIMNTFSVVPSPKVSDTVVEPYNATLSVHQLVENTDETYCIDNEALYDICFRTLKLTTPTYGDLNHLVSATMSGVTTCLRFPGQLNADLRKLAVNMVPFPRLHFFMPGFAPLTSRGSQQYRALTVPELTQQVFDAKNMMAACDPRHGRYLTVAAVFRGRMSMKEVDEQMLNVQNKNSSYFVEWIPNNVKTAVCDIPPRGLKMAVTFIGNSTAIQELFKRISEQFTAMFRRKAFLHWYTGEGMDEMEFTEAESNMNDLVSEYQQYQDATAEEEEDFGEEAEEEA

[18] = biological target: Tubulin beta-5 chain (Mus musculus) (UniProt P99024); assay: Binding affinity to beta5-tubulin (217 to 241 residues) in mouse 518T2 cells measured after 1.5 hrs by LC-MS/MS analysis; assay type: cell-based; in short: as §2

SMILES: O=C(c1ccc(Cl)c([N+](=O)[O-])c1)N1CCN(c2ccccc2)CC1
- IC50 [1]: 3.21 µM
- IC50 [2]: 3.21 µM
- IC50 [3]: 3.21 µM
- Activity (NCI-H889): Active
- Activity (NCI-H2107): Active
- Activity (NCI-H128): Active
- beta-tubulin binding (probe competition, active/inactive) (518T2 [4]): Active

SMILES: Cc1ccc(Cl)cc1N1CCN(C(=O)c2ccc(Br)c([N+](=O)[O-])c2)CC1
- IC50 [1]: 0.055 µM
- beta-tubulin binding (probe competition, active/inactive) (518T2 [4]): Active
- Activity (518T2 [5]): Active
- Activity (Bos taurus): 80%
- Activity [6]: inactive
- inhibition (518T2 [7]): inactive

SMILES: COc1cc([C@@H]2c3cc4c(cc3[C@@H](O[C@@H]3O[C@@H]5CO[C@@H](C)O[C@H]5[C@H](O)[C@H]3O)[C@H]3COC(=O)[C@H]23)OCO4)cc(OC)c1O
- Activity (319N1 [8]): Active
- Activity (319N1 [9]): Active
- Activity (319N1 [10]): Active
- Activity (319N1 [11]): Active
- Activity (319N1 [12]): Active
- Activity (319N1 [13]): Active

SMILES: Cc1ccc(Cl)cc1N1CCN(C(=O)c2cc(Cl)cc([N+](=O)[O-])c2)CC1
- IC50 [1]: 4.87 µM

SMILES: O=C(c1ccc(Cl)c([N+](=O)[O-])c1)N1CCN(c2ccccc2F)CC1
- IC50 [1]: 7.94 µM

SMILES: COc1cccc(N2CCN(C(=O)c3ccc(Cl)c([N+](=O)[O-])c3)CC2)c1
- IC50 [1]: 1.56 µM
- beta-tubulin binding (probe competition, active/inactive) (518T2 [4]): Active

SMILES: O=C(c1ccc(Cl)c([N+](=O)[O-])c1)N1CCN(c2ccc(F)cc2)CC1
- IC50 [1]: 21.1 µM

SMILES: O=C(c1ccc(Cl)c([N+](=O)[O-])c1)N1CCN(c2cccc(Cl)c2)CC1
- IC50 [1]: 0.694 µM

SMILES: Cc1cccc(N2CCN(C(=O)c3ccc(Cl)c([N+](=O)[O-])c3)CC2)c1
- IC50 [1]: 1.42 µM
- beta-tubulin binding (probe competition, active/inactive) (518T2 [4]): Active

SMILES: COc1ccc(N2CCN(C(=O)c3ccc(Cl)c([N+](=O)[O-])c3)CC2)cc1
- IC50 [1]: 40.3 µM

SMILES: O=C(c1ccc(Cl)c([N+](=O)[O-])c1)N1CCN(c2ccccc2Cl)CC1
- IC50 [1]: 2.95 µM
- beta-tubulin binding (probe competition, active/inactive) (518T2 [4]): Active

SMILES: COc1cc2c(c(OC)c1OC)-c1ccc(OC)c(=O)cc1[C@@H](NC(C)=O)CC2
- inhibition (518T2 [14]): Dose-dependent effect
- Activity (518T2 [5]): Active

SMILES: Cc1ccc(Cl)cc1N1CCN(C(=O)c2ccc(OC(F)(F)F)c([N+](=O)[O-])c2)CC1
- IC50 [1]: 0.02 µM

SMILES: Cc1ccc(Cl)cc1N1CCN(C(=O)c2cccc([N+](=O)[O-])c2Cl)CC1
- IC50 [1]: 12.4 µM

SMILES: C#CCOc1cccc(N2CCN(C(=O)c3ccc(Cl)c([N+](=O)[O-])c3)CC2)c1
- IC50 [1]: 1.19 µM
- Activity (518T2 [15]): Active
- Activity (518T2 [16]): Active
- Activity [17]: Active
- Activity [18]: Active

SMILES: C#CCOc1cccc(N2CCN(C(=O)c3ccc(C)c([N+](=O)[O-])c3)CC2)c1
- IC50 [1]: 13 µM
- Activity (518T2 [15]): inactive
- Activity (518T2 [16]): inactive
